Data as given in ChEMBL document CHEMBL3244197, “Mercaptoimidazolylpropionic acid hydrobromide. Inhibition of tadpole collagenase and related properties” (J Med Chem, 1978).
Calls of active or inactive are those of the source. The rule behind the calls is not given here.

Tests used:
Mus musculus [1] = assay: Toxicity in Swiss-Wistar mouse assessed as body weight gain at 1980 mg/kg, ip after 3 days (reference value: 20%); type: organism-based; set-up: dose 1980 mg/kg, route intraperitoneal; conditions: in vivo, 72 h
[2] = Half life of the compound in phosphate buffer with 214 ml/min oxygen flow assessed as oxidation at 0.25 mM by Ellman's method; type: physicochemical
How it was run: (§1)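 35 mL sample, 0.1 M phosphate buffer pH 7.4, oxygen-saturated; water-vapour-saturated O2 bubbled through via gas dispersion tube at 20 °C. 200 µL aliquots withdrawn over time; remaining SH titre measured by quantitative Ellman determination; half-time in hours.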

Mus musculus [3] = assay: Toxicity in Swiss-Wistar mouse assessed as body weight gain at 189 mg/kg, ip after 3 days (reference value: 20%); type: organism-based; set-up: dose 189 mg/kg, route intraperitoneal; conditions: in vivo, 72 h
Mus musculus [4] = assay: Toxicity in Swiss-Wistar mouse assessed as change in health condition at 189 to 1980 mg/kg, ip after 7 days; type: organism-based; set-up: dose 189-1980 mg/kg, route intraperitoneal; conditions: in vivo, 168 h
Mus musculus [5] = assay: Toxicity in Swiss-Wistar mouse assessed as body weight gain at 418 mg/kg, ip after 3 days (reference value: 20%); type: organism-based; set-up: dose 418 mg/kg, route intraperitoneal; conditions: in vivo, 72 h
Mus musculus [6] = assay: Toxicity in Swiss-Wistar mouse assessed as body weight gain at 885 mg/kg, ip after 3 days (reference value: 20%); type: organism-based; set-up: dose 885 mg/kg, route intraperitoneal; conditions: in vivo, 72 h
[7] = Half life of the compound in phosphate buffer with 400 ml/min oxygen flow assessed as oxidation at 0.14 mM by Ellman's method; type: physicochemical; how it was run: as §1
[8] = (§2) Inhibition of Rana catesbeiana tadpole collagenase using lathyritic rat skin collagen as substrate after 41 hrs by radial diffusion assay; conditions: read-out: I50
How it was run: (§3)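 Enzyme cultured from tadpole tail fin and back skin, purified by ammonium sulfate precipitation and Sephadex G-200, concentrated 20-fold by ultrafiltration at 4 °C. Gel: Tris-buffered pH 7.6, 1% agarose with 0.1% collagen, set 2 h at 20 °C, held ≥40 h at 4 °C. Wells (3.0 mm) received 15 µL enzyme ± inhibitor. Incubation 41 h at 28 °C, then 2 h at 37 °C. Lysis-zone diameter read as radial diffusion units; concentration for 50% inhibition taken.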

Bacillus subtilis = assay: Mutagenicity in repair-deficient Bacillus subtilis assessed as growth inhibition at 0.1 M; type: toxicity, organism-based; conditions: in vivo
How it was run: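 Repair-deficient tester strains exposed to test compound at 0.10 M, with chloroacetaldehyde (0.10 M) as mutagen reference; growth inhibition scored.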

Rana catesbeiana = species on record: Rana catesbeiana; assay: as §2; how it was run: as §3
[9] = Half life of the compound in phosphate buffer with 200 ml/min oxygen flow assessed as oxidation at 0.28 mM by Ellman's method; type: physicochemical; how it was run: as §1
[10] = Half life of the compound in phosphate buffer with 350 ml/min oxygen flow assessed as oxidation at 0.27 mM by Ellman's method; type: physicochemical; how it was run: as §1
[11] = Half life of the compound in phosphate buffer with 360 ml/min oxygen flow assessed as oxidation at 0.16 mM by Ellman's method; type: physicochemical; how it was run: as §1
[12] = Half life of the compound in phosphate buffer with 214 ml/min oxygen flow assessed as oxidation at 0.24 mM by Ellman's method; type: physicochemical; how it was run: as §1

SMILES: Br.O=C(O)C(S)Cc1cnc[nH]1 (racemic)
- Activity (Mus musculus [1]): 18%
- half-life at 250 µM [2]: 12.7 h
- Activity (Mus musculus [3]): 22%
- Activity (Mus musculus [4]): Non-toxic
- Activity (Mus musculus [5]): 18%
- Activity (Mus musculus [6]): 23%
- half-life at 140 µM [7]: 8.7 h
- IC50 [8]: 3.8 mM
- Activity (Bacillus subtilis): Non-toxic

SMILES: O=C(O)C(Br)Cc1cnc[nH]1 (racemic)
- I50 (Rana catesbeiana): inactive

SMILES: CC(=O)N[C@@H](CS)C(=O)O [ACETYLCYSTEINE]
- half-life at 280 µM [9]: 12.8 h
- half-life at 270 µM [10]: 10.9 h
- IC50 [8]: ≥ 100 mM

SMILES: N[C@@H](CS)C(=O)O [CYSTEINE]
- half-life at 160 µM [11]: 5.3 h
- IC50 [8]: 8.7 mM
- half-life at 240 µM [12]: 6.4 h

SMILES: N[C@@H](Cc1c[nH]cn1)C(=O)O [HISTIDINE]
- IC50 [8]: ≥ 100 mM
